Nine molecules from ChEMBL document CHEMBL1250501, “Anti-tubercular agents. Part 5: synthesis and biological evaluation of benzothiadiazine 1,1-dioxide based congeners” (Eur J Med Chem, 2010) can be followed below.

Holding throughout (type): functional
In experiment [1] the test system is Staphylococcus aureus. Nature of the experiment: Antibacterial activity against Staphylococcus aureus at 50 ug/ml after 18 hrs by cup plate method. To be noted: for zone of inhibition at 50 µg/mL: read-out: DIZ. In outline:
(§1)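 Agar well diffusion on Mueller-Hinton agar. Inoculum was adjusted to a 0.5 McFarland standard (about […] × 10⁸ CFU/mL) and swabbed over the plate three times, rotating about 60° each time, then the rim was swabbed. Compounds in DMSO went into duplicate 6 mm wells. Plates were incubated at 37 °C for 18 h and inhibition zone diameter read to the nearest mm. DMSO negative control; streptomycin and ciprofloxacin positive controls.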

Experiment [2] has as its system Candida albicans. Nature of the experiment: Antifungal activity against Candida albicans MTCC 227 at 50 ug/ml after 48 hrs by cup plate method. In outline: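 Agar well (cup plate) diffusion on potato dextrose agar 39 g/L. Compounds dissolved in DMSO and loaded into 6 mm wells. Incubated at 28 ± 2 °C for 48 h. Inhibition zone diameter measured to the nearest millimetre, three replicates per treatment. DMSO solvent as negative control, amphotericin B as positive control.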

The subject of experiment [3] is Bacillus subtilis. Nature of the experiment: Antibacterial activity against Bacillus subtilis at 50 ug/ml after 18 hrs by cup plate method. To be noted: for zone of inhibition at 50 µg/mL: read-out: DIZ. A digest of the protocol:
as §1

Experiment [4] concerns Staphylococcus epidermidis. Nature of the experiment: Antibacterial activity against Staphylococcus epidermidis at 50 ug/ml after 18 hrs by cup plate method. The note with it: for zone of inhibition at 50 µg/mL: read-out: DIZ. A digest of the protocol:
as §1

The subject of experiment [5] is Pseudomonas aeruginosa. Nature of the experiment: Antibacterial activity against Pseudomonas aeruginosa at 50 ug/ml after 18 hrs by cup plate method. The note with it: for zone of inhibition at 50 µg/mL: read-out: DIZ. A digest of the protocol: as §1
In experiment [6] the test system is Escherichia coli. Nature of the experiment: Antibacterial activity against Escherichia coli at 50 ug/ml after 18 hrs by cup plate method. To be noted: for zone of inhibition at 50 µg/mL: read-out: DIZ. A digest of the protocol: as §1
For experiment [7], the system named is Klebsiella pneumoniae. Put plainly: Antibacterial activity against Klebsiella pneumoniae at 50 ug/ml after 18 hrs by cup plate method. To be noted: for zone of inhibition at 50 µg/mL: read-out: DIZ. A digest of the protocol:
as §1

For experiment [8], the system named is Bacillus subtilis. Put plainly: Antibacterial activity against Bacillus subtilis at 100 ug/ml after 18 hrs by cup plate method. To be noted: for zone of inhibition at 100 µg/mL: read-out: DIZ. In outline:
as §1

Experiment [9] concerns Staphylococcus aureus. Nature of the experiment: Antibacterial activity against Staphylococcus aureus at 100 ug/ml after 18 hrs by cup plate method. The note with it: for zone of inhibition at 100 µg/mL: read-out: DIZ. A digest of the protocol: as §1
Experiment [10] concerns Pseudomonas aeruginosa. Nature of the experiment: Antibacterial activity against Pseudomonas aeruginosa at 100 ug/ml after 18 hrs by cup plate method. To be noted: for zone of inhibition at 100 µg/mL: read-out: DIZ. In outline:
as §1

The test system of experiment [11] is Candida albicans. Nature of the experiment: Antifungal activity against Candida albicans MTCC 227 at 100 ug/ml after 48 hrs by cup plate method. To be noted: MTCC 227, 48 h, read-out: IZ. A digest of the protocol: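 Agar well (cup plate) diffusion on potato dextrose agar 39 g/L, with compounds dissolved in DMSO. Plates were incubated at 28 ± 2 °C for 48 h and inhibition zones measured to the nearest mm. Three replicates per treatment. Amphotericin B positive control; solvent control included.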

For experiment [12], the system named is Mycobacterium tuberculosis. Nature of the experiment: Antimycobacterial activity against Mycobacterium tuberculosis H37Rv after 3 to 4 weeks by broth microdilution assay. A digest of the protocol:
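MIC by broth microdilution on compounds active in a single-concentration primary screen. Plates incubated 3–4 weeks at 37 °C in a CO₂ incubator. Wells read visually for absence of growth turbidity.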

For experiment [13], the system named is Escherichia coli. Nature of the experiment: Antibacterial activity against Escherichia coli at 100 ug/ml after 18 hrs by cup plate method. The note with it: for zone of inhibition at 100 µg/mL: read-out: DIZ. In outline:
as §1

Experiment [14] relates to Klebsiella pneumoniae. Nature of the experiment: Antibacterial activity against Klebsiella pneumoniae at 100 ug/ml after 18 hrs by cup plate method. To be noted: for zone of inhibition at 100 µg/mL: read-out: DIZ. A digest of the protocol: as §1
Experiment [15] deals with Staphylococcus epidermidis. Put plainly: Antibacterial activity against Staphylococcus epidermidis at 100 ug/ml after 18 hrs by cup plate method. To be noted: for zone of inhibition at 100 µg/mL: read-out: DIZ. In outline: as §1
Experiment [16] relates to Klebsiella pneumoniae. Put plainly: Antibacterial activity against Klebsiella pneumoniae at 25 ug/ml after 18 hrs by cup plate method. The note with it: read-out: DIZ. A digest of the protocol:
as §1

Experiment [17] concerns Pseudomonas aeruginosa. Nature of the experiment: Antibacterial activity against Pseudomonas aeruginosa at 25 ug/ml after 18 hrs by cup plate method. The note with it: read-out: DIZ. A digest of the protocol: as §1

The structures appear in SMILES notation. Converted amounts (≈) assume the structure as drawn. The source made the active and inactive calls. No cut-off for these calls is given here. Some results are limits rather than exact numbers.

In the case of `CN[C@@H]1[C@H](O[C@H]2[C@H](O[C@H]3[C@H](O)[C@@H](O)[C@H](N=C(N)N)[C@@H](O)[C@@H]3N=C(N)N)O[C@@H](C)[C@]2(O)C=O)O[C@@H](CO)[C@H](O)[C@H]1O` [STREPTOMYCIN], the zone of inhibition at 50 µg/mL was 22 mm in experiment [1]; 17 mm in experiment [3]; 18 mm in experiment [4]; 29 mm in experiment [5]; 21 mm in [6]; 22 mm in [7]. In addition, in experiment [2], the “inhibition zone (IZ)” value is “inactive”.
`CCN1C(N2CCN(C(=O)c3ccc([N+](=O)[O-])o3)CC2)=NS(=O)(=O)c2ccccc21`: the “diameter of the inhibition zone (DIZ)” value in [1], in experiment [8], in experiment [9], in experiment [10], in [3] and in experiment [4] was “inactive” each time. Besides, the “diameter of the inhibition zone (DIZ)” value in experiment [5], in [13], in experiment [6], in experiment [7], in [14] and in [15] was “inactive” each time. In experiment [2], the “inhibition zone (IZ)” value is “inactive”. Further, the zone of inhibition at 100 µg/mL in [11] is 10 mm. The MIC – broadly, the lowest concentration found to suppress growth – in experiment [12] was greater than 16 µg/mL.
For `CN1C(N2CCN(Cc3ccc([N+](=O)[O-])s3)CC2)=NS(=O)(=O)c2ccccc21`, the zone of inhibition at 50 µg/mL in experiment [1] came to 10 mm; in [4], 14 mm. For the same molecule, the zone of inhibition at 100 µg/mL in [8] amounted to 18 mm; in [9], 12 mm; in experiment [10], 13 mm; in experiment [11], 17 mm; in [13], 16 mm; in [14], 12 mm. Further, in experiment [15], the zone of inhibition at 100 µg/mL was 16 mm. Moreover, the “inhibition zone (IZ)” value in experiment [2] was “inactive”. Also, the “diameter of the inhibition zone (DIZ)” value in experiment [3], in [5], in experiment [6] and in experiment [7] was “inactive” throughout. The molecule also registered an MIC in experiment [12] greater than 16 µg/mL.
On to `CN1C(N2CCN(C(=O)c3ccc([N+](=O)[O-])o3)CC2)=NS(=O)(=O)c2ccccc21`, for which the zone of inhibition at 50 µg/mL was found to be 17 mm in experiment [1], 10 mm in [4], 10 mm in experiment [5] and 9 mm in experiment [6]. The “diameter of the inhibition zone (DIZ)” value in experiment [8], in experiment [10], in experiment [3], in [13], in experiment [7] and in experiment [14] was “inactive” in each case. Further, the “diameter of the inhibition zone (DIZ)” value in experiment [15] is “inactive”. Moreover, the “inhibition zone (IZ)” value in experiment [2] was “inactive”. For the same molecule, the results for the zone of inhibition at 100 µg/mL in experiment [9] and in experiment [11] were 18 mm and 12 mm, respectively. The molecule further displayed an MIC in experiment [12] of 16 µg/mL (≈ 38.1 µM).
As for `O=[N+]([O-])c1ccc(CN2CCN(C3=NS(=O)(=O)c4ccccc4N3c3ccccc3)CC2)s1`, the zone of inhibition at 50 µg/mL in [1] was determined as 9 mm. The zone of inhibition at 100 µg/mL in experiment [8] is 14 mm; in [9], 12 mm; in experiment [10] it was 12 mm; in experiment [11], 12 mm; in experiment [13], 16 mm; in experiment [14], 13 mm. Besides, the zone of inhibition at 100 µg/mL in [15] worked out at 14 mm. Also, the “inhibition zone (IZ)” value in experiment [2] was “inactive”. The “diameter of the inhibition zone (DIZ)” value in experiment [3], in experiment [4], in experiment [5], in experiment [6] and in experiment [7] was “inactive” in each case. Also, the MIC in experiment [12] is greater than 16 µg/mL.
`O=[N+]([O-])c1ccc(CN2CCN(C3=NS(=O)(=O)c4ccccc4N3c3ccccc3)CC2)o1`: the zone of inhibition at 50 µg/mL in [1] worked out at 14 mm; in experiment [4], 15 mm; in experiment [5] it was 10 mm; in experiment [6], 14 mm. Besides, the zone of inhibition at 100 µg/mL was 19 mm in experiment [8]; 15 mm in experiment [9]; 15 mm in [10]; 11 mm in experiment [11]; 20 mm in experiment [13]; 15 mm in experiment [14]. The zone of inhibition at 100 µg/mL in experiment [15] amounted to 20 mm. In addition, the “inhibition zone (IZ)” value in experiment [2] is “inactive”. Besides, the “diameter of the inhibition zone (DIZ)” value in experiment [3] and in experiment [7] was “inactive” throughout. For the same molecule, the MIC in experiment [12] turned out to be 2 µg/mL (≈ 4.28 µM).
`O=C(O)c1cn(C2CC2)c2cc(N3CCNCC3)c(F)cc2c1=O` [CIPROFLOXACIN]: the zone of inhibition at 50 µg/mL in [1] amounted to 26 mm; in experiment [3], 32 mm; in experiment [4], 34 mm; in experiment [5], 30 mm; in [6], 38 mm; in experiment [7], 20 mm. Besides, the “inhibition zone (IZ)” value in [2] was “inactive”. In addition, the figures for the zone of inhibition at 25 µg/mL in experiment [16] and in experiment [17] were 21 mm and 40 mm, respectively.
As for `CCN1C(N2CCN(Cc3ccc([N+](=O)[O-])s3)CC2)=NS(=O)(=O)c2ccccc21`, the zone of inhibition at 50 µg/mL in experiment [1] was found to be 10 mm; in experiment [4] it was 12 mm. Besides, the zone of inhibition at 100 µg/mL in experiment [8] stood at 16 mm; in experiment [9], 11 mm; in experiment [10], 11 mm; in experiment [11], 14 mm; in experiment [13], 15 mm; in experiment [14], 14 mm. In addition, in experiment [15], the zone of inhibition at 100 µg/mL stood at 18 mm. In addition, the “inhibition zone (IZ)” value in experiment [2] is “inactive”. Moreover, the “diameter of the inhibition zone (DIZ)” value in experiment [3], in experiment [5], in [6] and in [7] was “inactive” each time. This molecule also came in with an MIC in [12] of 4 µg/mL (≈ 9.18 µM).
For the molecule `O=C(c1ccc([N+](=O)[O-])o1)N1CCN(C2=NS(=O)(=O)c3ccccc3N2c2ccccc2)CC1`, the “diameter of the inhibition zone (DIZ)” value in experiment [1], in experiment [3] and in experiment [7] was “inactive” each time. The zone of inhibition at 100 µg/mL in experiment [8] stood at 19 mm; in experiment [9] it was 15 mm; in [10] it was 16 mm; in [11], 17 mm; in [13], 20 mm; in [14], 11 mm. Also, the zone of inhibition at 100 µg/mL in [15] was determined as 17 mm. Also, the zone of inhibition at 50 µg/mL worked out at 10 mm in experiment [2] (MTCC 227, 48 h, read-out: IZ); 10 mm in [4]; 10 mm in experiment [5]; 10 mm in [6]. The MIC in experiment [12] was greater than 16 µg/mL.
